# MEKK2 mut-MEK5 = MEK5 binding signal on mutant MEKK2 PB1, primary screen, biochemical, multiplex bead flow cytometry, Alexa488-MEK5; Alexa488-MEK5 binding to MEKK2 mutant; percent response, % at 10 µM; 290,000 compounds, 0.35% hits; AID 1530, 2009; in the data active means percent response above about 24%, passing the limit was not always enough
# MEKK2 WT-MEK5 = modulators of MEK5 binding to wildtype MEKK2, primary screen, biochemical, multiplex bead flow cytometry, Alexa488-MEK5; 290,000 compounds, 1.1% hits; Alexa488-MEK5 binding to MEKK2 WT; actives lie on both sides; AID 1531, 2009; Mitogen-activated protein kinase kinase kinase 2 (Homo sapiens), Q9Y2U5; binding response (% of control), % at 10 µM; in the data active means binding response below about 67% or above about 130%
# Apaf-1 inh = inhibitors of human Apaf-1 apoptosome, primary screen, biochemical, DEVD-Rh110 fluorescence, uHTS. 330,000 compounds, 0.71% hits. inhibition, % at 20 µM. Apoptotic protease-activating factor 1 (Homo sapiens), O14727. reconstituted apoptosome caspase-3 activity; active means inhibition of at least 40% at 20 µM;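 further: plate controls were DMSO wells for no effect and DEVD-CHO caspase inhibitor wells for full effect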
# Target sequence (O14727 whole entry, looked up): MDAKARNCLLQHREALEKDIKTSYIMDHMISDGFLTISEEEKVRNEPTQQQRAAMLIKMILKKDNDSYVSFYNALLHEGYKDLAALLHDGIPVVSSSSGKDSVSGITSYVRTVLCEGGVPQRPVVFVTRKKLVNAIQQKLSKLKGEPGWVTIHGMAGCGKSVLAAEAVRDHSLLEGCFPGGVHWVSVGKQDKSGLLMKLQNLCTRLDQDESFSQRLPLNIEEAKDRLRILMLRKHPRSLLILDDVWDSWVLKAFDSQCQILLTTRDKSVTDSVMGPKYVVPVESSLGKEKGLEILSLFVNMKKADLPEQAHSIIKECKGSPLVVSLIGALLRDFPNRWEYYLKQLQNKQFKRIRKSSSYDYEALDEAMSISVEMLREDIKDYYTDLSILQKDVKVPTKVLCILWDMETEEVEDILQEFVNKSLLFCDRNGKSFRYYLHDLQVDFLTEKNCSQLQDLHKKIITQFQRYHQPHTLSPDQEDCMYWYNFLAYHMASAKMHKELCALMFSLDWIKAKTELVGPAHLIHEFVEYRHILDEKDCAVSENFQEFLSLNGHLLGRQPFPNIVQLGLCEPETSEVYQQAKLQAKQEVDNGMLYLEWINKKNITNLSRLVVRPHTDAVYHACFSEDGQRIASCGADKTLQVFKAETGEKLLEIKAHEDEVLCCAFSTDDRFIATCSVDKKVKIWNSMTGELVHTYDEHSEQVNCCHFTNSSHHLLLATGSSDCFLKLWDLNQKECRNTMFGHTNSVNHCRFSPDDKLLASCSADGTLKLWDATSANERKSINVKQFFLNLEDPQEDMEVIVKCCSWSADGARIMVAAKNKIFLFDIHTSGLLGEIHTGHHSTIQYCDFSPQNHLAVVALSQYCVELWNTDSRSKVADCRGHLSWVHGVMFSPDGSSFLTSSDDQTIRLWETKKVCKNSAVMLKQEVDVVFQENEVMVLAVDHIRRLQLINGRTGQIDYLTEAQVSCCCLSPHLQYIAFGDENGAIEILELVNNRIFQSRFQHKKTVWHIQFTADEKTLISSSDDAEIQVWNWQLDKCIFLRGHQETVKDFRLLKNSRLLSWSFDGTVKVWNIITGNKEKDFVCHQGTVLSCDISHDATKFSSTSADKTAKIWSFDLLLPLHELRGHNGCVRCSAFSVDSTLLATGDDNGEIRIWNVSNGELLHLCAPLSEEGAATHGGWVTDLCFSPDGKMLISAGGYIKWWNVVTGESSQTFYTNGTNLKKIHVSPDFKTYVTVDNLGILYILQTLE
#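 Material: cell-free apoptosome with Apaf-1, procaspase-3 and caspase-9; Buffer or medium: Hepes pH 7.5 with detergent and BSA; Reagent: cytochrome c trigger plus (Z-DEVD)2-Rh110 caspase-3 substrate; Times: compound with Apaf-1, dATP, procaspase-3 30 min, then 50 min reaction, room temperature; Technique: Rh110 fluorescence intensity.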
# MEKK3 PB1 HTS = modulators of MEKK3-MEK5 PB1 binding, primary screen, biochemical, wildtype MEKK3, multiplex bead flow cytometry, Alexa488-MEK5. 290,000 compounds, 1.4% hits. bead-based flow cytometry, Alexa488-MEK5 binding to MEKK3; actives lie on both sides; 0 = blocked by unlabeled MEK5, 100 = vehicle. binding response (% of control), % at 10 µM. Mitogen-activated protein kinase kinase kinase 3 (Homo sapiens), Q99759;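 active means binding response more than 3 SD above or below the average of its plate-row segment, actives on both sides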;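 further: Alexa488 bead fluorescence after subtracting the streptavidin-only scavenger bead signal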
# UBC13 polyUb = UBC13 polyubiquitin chain formation inhibitors, primary screen, biochemical, TR-FRET, uHTS. inhibition, % at 20 µM. 330,000 compounds, 0.47% hits; in the data active means inhibition above about 45%, passing the limit was not always enough
# Apaf-1 inh conf = Apaf-1 inhibitors, single-dose retest, confirmation, biochemical, fluorescence, DEVD-Rh110, 20 µM | reconstituted apoptosome, caspase-3 DEVD-Rh110 fluorescence | AID 504614, 2011 | inhibition, % at 20 µM | shares compounds with Apaf-1 inh | 1,800 compounds, 25% hits;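 active means mean inhibition of at least 40% at 20 µM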;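 further: plate controls were DMSO wells for no effect and DEVD-CHO caspase inhibitor control wells for full effect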
# Rh110 interf inh = Rh110 fluorescence interference by putative Apaf-1 inhibitors, confirmation, artefact control for Apaf-1 inhibitor project, biochemical, 20 µM | shares compounds with Apaf-1 inh | quenched caspase reaction | activation (fluorescence interference), % at 20 µM | 1,800 tested, under 10 active;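 active means signal rise of 40% or more at 20 µM, treated as a fluorescence artifact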
# Fluor interf inh = fluorescence interference of Apaf-1 inhibitor hits, dose response, artefact control for Apaf-1 inhibitor project; shares compounds with Apaf-1 inh; fluorescence interference counterscreen, Apaf-1 assay format; IC50, µM; 460 tested, under 10 active; call rule not given here
# Numbers without * were called inactive; nt = not tested or not shown. Sampled rows, rich in hits. Any-hit rate of the full collection: about 2.9%.
SMILES,MEKK2 mut-MEK5,MEKK2 WT-MEK5,Apaf-1 inh,MEKK3 PB1 HTS,UBC13 polyUb,Apaf-1 inh conf,Rh110 interf inh,others
COc1ccc(C(=O)COc2ccc(F)cc2)c(O)c1,1,100,-9,91,-8,nt,nt,
CCCCCOc1ccc(Br)cc1CSC(=N)N,2,121,nt,109,nt,nt,nt,
CC(=O)c1ccc(N2Cc3ccccc3/C2=N\C(=O)Nc2ccc(Cl)cc2)cc1,-1,96,10,98,-2,nt,nt,
CC(=O)c1cnc2ncnn2c1C,-1,98,5,98,6,nt,nt,
CC(C)CCC(C)N=Cc1c(O)n(Cc2ccccc2)c(=O)c2ccccc12 (centres undefined),11,105,60*,106,-4,56*,3,Fluor interf inh=>100
Cc1ccc(C(=O)N2CCCN(c3nc4cc5c(cc4cc3C#N)OCO5)CC2)cc1,3,93,67*,99,-26,23,-2,
CCc1c(C)nc(SCC(=O)N2CCCCC2C)[nH]c1=O (centres undefined),4,98,-5,102,-4,nt,nt,
CCCC(=O)OCCNc1cc(SCc2ccco2)c2nonc2c1[N+](=O)[O-],1,106,57*,127,-38,-1,0,
COc1cccc(N2CCN(CC(=O)Nc3ccccc3C(=O)NCCc3ccccc3)CC2)c1,nt,nt,50*,nt,29,12,5,
CCc1cc(=O)oc2cc(OCC(=O)NC3CC(C)(C)NC(C)(C)C3)ccc12,4,111,-20,103,2,nt,nt,
CCOC(=O)c1cc(N)cc([N+](=O)[O-])c1,-2,96,-8,94,2,nt,nt,
CSc1ccc(C(=O)C2CCCN(S(=O)(=O)c3c(C)noc3C)C2)cc1 (centres undefined),-7,92,9,96,34,nt,nt,
COc1ccc(-c2cc3ccccc3n2CC(O)Cn2nc(C)cc2C)cc1 (centres undefined),6,107,20,107,17,nt,nt,
Cc1cccc(OCC(O)Cn2ccnc2C)c1 (centres undefined),4,116,-11,107,14,nt,nt,
C#CCOCCOCCOCCNc1nc(N2CCN(C(=O)[C@H]([C@@H](C)CC)n3cc(CCCN=C(N)N)nn3)CC2)nc(N2CCN(C(=O)[C@H](CCCCN)n3cc(CC(C)O)nn3)CC2)n1 (some centres undefined),nt,nt,-4,nt,3,nt,nt,
Cc1cccc(NC(=O)c2ccccc2OCC(=O)N2CCCC2)c1C,1,100,-16,102,4,nt,nt,
O=C(NCC1CCCO1)C(c1ccccn1)N(Cc1ccccc1Cl)C(=O)CN1C(=O)c2ccccc2S1(=O)=O (centres undefined),-10,87,-5,91,-1,nt,nt,
O=S(=O)(c1ccc2ncn(O)c2c1)N1CCOCC1,-2,92,-5,94,-7,nt,nt,
CCC(=O)N(CC)C1=C(O)c2ccccc2C(=O)C1=O,6,102,55*,103,-56,14,-2,
CCCCN(CCCC)C(=S)N/N=C/c1c(C)[nH]n(-c2ccccc2)c1=O,-4,91,57*,86,-44,-3,16,
Cc1c(N(C)S(=O)(=O)c2ccc(Cl)c(C(=O)N3CCC(C(N)=O)CC3)c2)c(=O)n(-c2ccccc2)n1C,nt,nt,-1,nt,6,nt,nt,
COc1ccc(/C=N/Nc2cc(N(C)C)nc(N(C)C)n2)cc1,-1,108,97*,98,-16,95*,4,Fluor interf inh=>100
O=c1cc(-c2ccc(F)cc2)[nH][nH]1,-3,93,50*,93,-14,2,-8,
CCCCCn1c(N2CCC(Cc3ccccc3)CC2)nc2c1c(=O)[nH]c(=O)n2C,2,92,46*,100,17,32,11,
CCN(CC(=O)Nc1cc(S(=O)(=O)N2CCOCC2)ccc1Cl)Cc1ccccc1,nt,nt,42*,nt,17,29,9,
SMILES,MEKK2 mut-MEK5,MEKK2 WT-MEK5,Apaf-1 inh,MEKK3 PB1 HTS,UBC13 polyUb,Apaf-1 inh conf,Rh110 interf inh,others
Cc1cccc(NC(=O)c2cc([N+](=O)[O-])ccc2N2CCCCC2)n1,-4,89,6,89,-5,nt,nt,
CN1CCc2cc3c(c4c2[C@H]1[C@H](O)c1ccccc1-4)OCO3,4,102,48*,106,-85,34,3,
CC(=O)N1CCN(C2=Nc3cccc4cccc2c34)CC1,-5,95,80*,86,-23,6,-1,
CCn1c(CC(=O)Nc2ccc(C)cc2)nnc1SCC(=O)N1CCOCC1,7,101,9,104,-3,nt,nt,
Brc1ccc(-c2cn3nc4c(nc3n2)CCCC4)cc1,1,97,41*,100,11,32,7,
CC(C)(C)OC(=O)N1CCC(c2cc(=O)n3[nH]c(-c4ccc(Cl)cc4)cc3n2)CC1,-7,99,3,96,-12,nt,nt,
O=C(Nc1ccccn1)c1ccc2ccccc2c1O,6,105,45*,104,-1,5,7,
[O-]/C(=C(\C(=S)Nc1cccc2ccccc12)[n+]1ccccc1)c1ccc(Cl)s1,0,101,47*,99,-12,15,-2,
C=CCNC(=O)c1c(N)n(-c2cccc(S(N)(=O)=O)c2)c2nc3ccccc3nc12,0,95,61*,98,-1,16,9,
CC(=O)NC1=C(N(C)C2CCS(=O)(=O)C2)C(=O)c2ccccc2C1=O (centres undefined),3,103,54*,103,-51,67*,9,Fluor interf inh=>100
COc1ccc(-c2sc3cc4c(cc3c2C#Cc2cncn2C)OCO4)cc1,nt,nt,16,nt,20,nt,nt,
CN1c2ccccc2C(C)(C)C12C=Nc1c(cc(N3CCOCC3)c3ccccc13)O2 (centres undefined),nt,nt,69*,nt,-16,19,3,
Cc1ccc(F)cc1NC(=O)c1sc2ncn(CC(=O)N3CCN(c4ccccn4)CC3)c(=O)c2c1C,3,110,11,103,6,nt,nt,
CC(C)NC(=O)NNC(=O)c1nn(-c2ccc(F)cc2)ccc1=O,0,98,-7,103,33,nt,nt,
COc1cc(OC)c2c(-c3ccccc3)cc(=O)oc2c1C(CC(=O)N1CCCC1)c1ccc2c(c1)OCO2 (centres undefined),5,112,33,109,-2,nt,nt,
CC(C)NC(=O)C1(S(=O)(=O)c2ccccc2)CC=CC1,0,97,-7,103,5,nt,nt,

# Screening results deposited in PubChem by several laboratories.
